Measurements as given in publication PMC6318120 (Cellular and molecular life sciences : CMLS, 2017).

Columns and labels:
[1] = test system: Cx43-hemichannels in primary bovine corneal endothelial cells (BCECs); settings: cited from earlier work
[2] = test system: native HeLa cells, which lack endogenous Cx43 expression; test: Whole-cell patch clamp recording in native HeLa cells; assay type: cell-based, human; settings: peptide 100 μM; voltage steps -30 to +60 mV; Supplementary Fig. 1
Procedure, shortened: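 Whole-cell patch clamp was done on untransfected HeLa cells. The CsCl/EGTA/TEA pipette solution (pH 7.2) was set to 1 µM free Ca2+ and delivered test peptide (100 µM). Steps ran from −30 to +60 mV for 30 s, acquired at 4 kHz and filtered at 1 kHz.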

[3] = test system: Cx43-hemichannels in HeLa cells overexpressing Cx43; test: Whole-cell patch clamp recording of unitary Cx43-hemichannel currents; assay type: cell-based, human; settings: peptide 100 μM via patch pipette
Cx43-hemichannels = settings: cited from earlier work; for effect on Cx43-hemichannel inhibition by high [Ca2+]i: 1 μM [Ca2+]i
Cx43 gap junctions = settings: cited from earlier work
Cx43^M242 hemichannels = test: ATP release from HeLa cells transiently expressing CT-truncated Cx43^M242; assay type: cell-based, human; settings: peptide 100 μM; Fig. 6b
Procedure, shortened: (§1)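 HeLa cells were transiently transfected with the truncated Cx43 construct; empty-vector-transfected cells gave background release. Cells were triggered with 2 µM A23187 while exposed to vehicle or TAT-linked test peptides (100 µM). Extracellular ATP was measured by luciferin–luciferase and normalised to baseline from separate cultures in standard HBSS-HEPES. At least four independent measurements.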

[4] = test system: Cx43^ΔGap19M242-based hemichannels; test: ATP release from HeLa cells transiently expressing Cx43^ΔGap19M242; assay type: cell-based, human; settings: peptide 100 μM; 2 μM A23187; n = 4; Fig. 7a
Procedure, shortened: as §1

For thrombin, the “effect of thrombin pre-treatment on the active area in BCECs” value ([1]; pre-treatment of BCECs) is given as “strongly reduced”.
With SPTAPLSPMSPPG [SH3] the “unitary current activity in native HeLa cells at 1 μM [Ca2+]i” value [2] was “did not elicit any changes”, the “membrane charge transfer (Qm) summary at 1 μM [Ca2+]i” value ([3]; current traces integrated over time, Fig. 4j) was “remove hemichannel inhibition” and the “effect on hemichannel opening activity at 50 nM [Ca2+]i” value ([3]; voltage steps -30 to +60 mV, 30 s, Fig. 4b, c) was “did not affect”. The “effect on inhibition of Cx43-hemichannel currents by 1 μM [Ca2+]i” value ([3]; voltage steps -30 to +60 mV, 30 s, Fig. 4g-i) was “completely prevented the inhibition”.
In the case of “YGRKKRRORRRDGANVDMHLKQTFTKKFKYGTFFHGK [TAT-L2]”, the “effect on opening of Cx43-hemichannels” value (Cx43-hemichannels) is listed as “inhibited the opening of Cx43-hemichannels”, the “effect of TAT-L2 pre-treatment on the active area in BCECs” value ([1]; pre-treatment of BCECs) is listed as “severely reduced” and the “effect on Cx43 gap junctions” value (Cx43 gap junctions) is listed as “but not Cx43 gap junctions”.
In the case of `Cc1ccc2c(c1)C(=O)C1(O)CCN(c3ccccc3)C1=N2` (single isomer, unassigned; (-)) [(−)-blebbistatin], the “effect on Cx43-hemichannel inhibition by high [Ca2+]i” value (Cx43-hemichannels) is given as “prevented the Cx43-hemichannel inhibition by high [Ca^2+]i” and the “effect on thrombin-induced inhibition of Cx43-hemichannels in BCECs” value ([1]; thrombin-treated BCECs) is given as “could be alleviated”.
For YGRKKRRQRRRSSPTAPLSPMSPPG [TAT-SH3], the “restoration of ATP release of Cx43^M242 hemichannels in response to 2 μM A23187” value (Cx43^M242 hemichannels) was “restored the ATP release properties” and the “restoration of ATP release through Cx43^ΔGap19M242-based hemichannels” value [4] was “could not be restored”.
In the case of “Gap19: nine amino acid sequence of L2, selective Cx43-hemichannel inhibitor (KQIEIKKFK; UniProt P17302 128-136, looked up, fragment)”, the “effect on opening of Cx43-hemichannels” value (Cx43-hemichannels) is listed as “inhibit the opening of Cx43-hemichannels” and the “effect on Cx43 gap junctions” value (Cx43 gap junctions) is listed as “not affecting Cx43 gap junctions”.
In the case of YGRKKRRQRRRSRPRPDDLFI [TAT-CT9], the “restoration of ATP release of Cx43^M242 hemichannels in response to 2 μM A23187” value (Cx43^M242 hemichannels) is listed as “can restore the activity”, the “effect on Cx43-hemichannel inhibition by high [Ca2+]i” value (Cx43-hemichannels) is listed as “prevented the Cx43-hemichannel inhibition by high [Ca^2+]i” and the “restoration of the activity of Cx43^M239-based hemichannels” value (Cx43-hemichannels; cell-permeant synthetic peptide) is listed as “can be restored”. For the same compound, the “restoration of the thrombin-reduced active area in BCECs” value ([1]; thrombin-treated BCECs) was “could restore the thrombin-reduced active area”.
